# Exocytosis inh: blocks lytic granule exocytosis. TALL-104 LAMP-1 surface exposure, flow cytometry; cells stimulated with thapsigargin and PMA. inhibition, % at 10 µM. actives 0.66% (n = 360,000);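 active = inhibition above about 55%, limit read from the data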
# MC4R antag cAMP: blocks human MC4R cAMP signaling | P32245 | MC4R-expressing cells, MTII-stimulated cAMP, LANCE TR-FRET | inhibition, % at 6.5 µM | actives 0.48% (n = 360,000);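 active = inhibition above its plate's cutoff, the mean of tested wells on that plate plus 3 SD, cut at about 29% in these data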;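 note: 0% = Melanotan II alone and 100% = Melanotan II plus saturating MCL0020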
#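 Assay system: human MC4R-expressing U2OS cells; reagent: Melanotan II stimulation of cells; dosing: 6.5 µM single dose; timing: compound 30 min, challenge 1 h, detection 1 h; signal: TR-FRET cAMP assay; replicates: one well per compound, no replicates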
# Tb MetRS inh: Trypanosoma brucei MetRS inhibition; actives 0.4% (n = 360,000); AID 624268; inhibition, % at 11.9 µM; purified T. brucei MetRS, ATP depletion, Kinase-Glo luminescence;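 active = inhibition above a per-plate cutoff of the control wells' mean inhibition plus 3 SD, cut at about 5.5% in these data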;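 note: 0% = DMSO wells median and 100% = median of wells with control inhibitor compound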
#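 Test system – parasite MetRS enzyme · Reagent – substrates ATP, L-methionine and bulk Escherichia coli tRNA · Doses – 11.9 µM compound single dose, 0.9% DMSO · Times – 15 min enzyme-compound preincubation, 2 h reaction, 10 min detection, 25 °C · Signal – Kinase-Glo luminescence, ATP depletion format · Controls – DMSO-only wells as low control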
# MC4R ag barr: human MC4R agonism via beta-arrestin | AID 540308 | P32245 | activation, % at 8.9 µM | U2OS MC4R beta-arrestin complementation, luminescence; percent of melanotan II response, DMSO zero | actives 0.98% (n = 360,000);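 active = activation above a per-plate cutoff, the mean activation of sample wells on that plate plus 3 SD, cut at about 8% in these data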
# hiPSC survival: enhancers of human iPSC single-cell survival. actives 0.044% (n = 360,000). survival enhancement, % at 20 µM. hiPSC single-cell survival, ATPlite luminescence; 100% = ROCK inhibitor wells, 0% = DMSO; in the data active = survival enhancement above about 18%;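 note: cells exposed to compounds for 16 hours before the ATP read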
# ABCB6 inh 2: human ABCB6 transporter inhibition; K562-ABCB6 porphyrin accumulation, flow cytometry, 1 h; hits give low values; fluorescence ratio to DMSO, % at 10 µM; actives 0.19% (n = 360,000);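 active = fluorescence ratio to DMSO below 75%, the collection mean minus 3 SD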;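 note: signal is porphyrin accumulated inside mitochondria; 100% equals median channel fluorescence of DMSO control wells; lower ratio means ABCB6 inhibition with less porphyrin fluorescence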
# Numbers without * were called inactive; . = not tested or not shown. This is a sample that favours compounds with a hit; in the whole collection about 2.6% have one here.
SMILES,Exocytosis inh,MC4R antag cAMP,Tb MetRS inh,MC4R ag barr,hiPSC survival,ABCB6 inh 2
O=C1C=CC(=O)N1c1ccc2c(c1)C(NC(=O)C(F)(F)F)c1ccccc1-2 (stereo unspecified),-11.9,71.0*,-0.3,-4.2,-4.7,98.0
Cc1cccc(NC(=O)c2nc[nH]c2C(=O)NCCCCNC(=O)c2[nH]cnc2C(=O)Nc2cccc(C)c2)c1,-0.1,2.8,-0.2,-1.0,2.7,96.0
CCOC(=O)c1cc(NC(=O)c2cc(C)on2)cc(C(=O)OCC)c1,-2.8,-0.7,-0.3,30.6*,-0.5,106.0
C/C=C/CSc1nc2c(c(=O)[nH]c(=O)n2C)n1Cc1ccc(C)cc1,-7.6,-24.3,-0.5,8.9*,5.7,91.0
CCOC(=O)C1(Cc2ccc(OC)cc2)CCN(C(=O)CN2CCCCC2=O)CC1,-1.6,3.4,-1.1,-2.0,0.4,101.0
O=C(OC1CCOC1=O)c1cc(-c2ccccc2)nc2ccccc12 (stereo unspecified),-3.8,23.2,-0.1,-1.1,-1.3,97.0
CCN(CCCNC(=O)Cn1ncc2c(=O)oc3ccccc3c21)c1cccc(C)c1,5.5,6.8,-0.4,9.4*,1.6,96.0
O=C1C(=Cc2ccc(Cl)cc2)Cc2ccccc21,-0.2,.,-1.0,.,-2.8,111.0
CCOC(=O)c1c(NC(=O)c2cccs2)sc2c1CC(C)(C)OC2,66.7*,7.9,-1.1,0.6,-1.0,98.0
CCN(CC)c1ccc2c(C)c(Cl)c(=O)oc2c1,9.3,9.0,-0.6,2.5,-0.1,94.0
COc1ccc(C(=O)C(CCCCC(CN(C)C)C(=O)c2ccc(OC)cc2)CN(C)C)cc1 (stereo unspecified),20.8,-4.8,-0.8,0.3,-2.5,101.0
Cc1ccc(S(=O)(=O)N[C@H](C(=O)OCC(=O)NC(=O)NCc2ccco2)C(C)C)cc1,-9.6,8.1,-0.2,-0.3,24.3*,102.0
CCCCc1ccc(-n2c(Cc3cccs3)n[nH]c2=S)cc1,6.7,3.3,-0.6,0.2,4.3,105.0
CC1OC(=O)c2cc3ccccc3nc21 (stereo unspecified),-5.1,-3.1,0.0,-1.8,-0.1,100.0
O=C(CCl)N(CCc1ccccc1)CCc1ccccc1,5.0,4.6,-0.9,8.3*,-0.6,104.0
CCOC(=O)C1=C(COC(=O)c2ccccc2[N+](=O)[O-])NC(=O)NC1C (stereo unspecified),-9.0,-13.7,-0.1,-2.6,0.9,97.0
Cn1c(=O)c2cc(NC(=O)Cc3cccnc3)ccc2n1-c1ccc2ccccc2c1,12.4,0.7,0.0,-2.2,1.6,102.0
CCOc1ccc(CNC(=O)CN2C(=O)CSc3ccc(S(=O)(=O)N4CCOCC4)cc32)cc1,-10.8,4.8,0.0,-2.4,-0.9,101.0
CCCCCCCN(C(=O)CCl)c1cccc(C)c1,4.0,3.6,-0.1,9.0*,-0.5,97.0
Cn1c(SCC(=O)N2CCCCCC2)nc2c(c1=O)SCC2,-1.8,3.9,-0.5,-2.7,-0.3,99.0
CC1CC(C)CN(S(=O)(=O)c2ccc(Cl)cc2)C1 (stereo unspecified),4.2,8.1,-1.0,9.2*,-0.8,99.0
Cc1ccc(S(=O)(=O)c2nc(-c3cccs3)oc2N2CCC(C(N)=O)CC2)cc1,3.7,-3.7,0.3,2.5,7.4,106.0
O=C(O)CCNC1C=CS(=O)(=O)C1 (stereo unspecified),-1.5,6.2,-1.7,1.3,1.0,98.0
CC1(C)OC1COc1c2ccoc2cc2oc(=O)ccc12 (stereo unspecified),79.8*,-0.2,2.3,-2.8,-0.6,99.0
O=C1CC(SCc2nc3ccccc3[nH]2)C(=O)N1c1ccc(F)cc1 (stereo unspecified),6.8,-2.2,1.7,0.0,-1.7,103.0

# Assay outcomes: PubChem, several laboratories
